ChEMBL document CHEMBL1139400, “Thiadiazolopiperazinyl ureas as inhibitors of fatty acid amide hydrolase” (Bioorg Med Chem Lett, 2008)
The source made the active and inactive calls. The calls are words filed in the database; no cut-off is given here.

What was measured:
Rattus norvegicus [1] = assay: Volume of distribution in rat at 10 mg/kg, po; assay type: ADME, organism-based; design: dose 10 mg/kg, route oral; conditions: in vivo
[2] = target: T1, Fatty-acid amide hydrolase 1 (Rattus norvegicus) (UniProt P97612); assay: Inhibition of rat FAAH assessed as recovery of enzyme activity at IC80 concentration after 18 hrs at 4 degC by dialysis
T1 sequence (whole entry): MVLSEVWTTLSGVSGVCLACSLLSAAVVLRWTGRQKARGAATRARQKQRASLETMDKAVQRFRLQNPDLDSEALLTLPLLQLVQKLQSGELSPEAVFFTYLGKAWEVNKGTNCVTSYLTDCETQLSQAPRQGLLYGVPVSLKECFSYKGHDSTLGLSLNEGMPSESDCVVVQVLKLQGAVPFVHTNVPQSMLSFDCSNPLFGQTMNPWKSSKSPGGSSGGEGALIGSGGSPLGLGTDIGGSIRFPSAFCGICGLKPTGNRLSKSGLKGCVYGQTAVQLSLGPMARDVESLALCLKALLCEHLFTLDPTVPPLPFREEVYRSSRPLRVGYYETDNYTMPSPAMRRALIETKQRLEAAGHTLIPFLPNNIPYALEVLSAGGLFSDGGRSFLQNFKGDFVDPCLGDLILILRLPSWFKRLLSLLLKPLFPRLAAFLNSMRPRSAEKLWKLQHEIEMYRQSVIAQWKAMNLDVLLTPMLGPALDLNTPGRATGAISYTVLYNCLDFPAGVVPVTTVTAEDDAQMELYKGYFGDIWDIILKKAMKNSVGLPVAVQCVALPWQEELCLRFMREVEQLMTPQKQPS

Rattus norvegicus [3] = organism: Rattus norvegicus; assay: Inhibition of rat liver esterase assessed as ester (4-nitrophenyl-acetate) hydrolysis at 10 uM after 30 mins
Method in brief: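 Rat liver microsomes; carboxylesterase activity read as change in rate of 4-nitrophenyl-acetate hydrolysis; compound at 10 with 30 min preincubation; DMSO vehicle control; % relative activity.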

Rattus norvegicus [4] = assay: Volume of distribution in rat at 10 mg/kg, ip; assay type: ADME, organism-based; design: dose 10 mg/kg, route intraperitoneal; conditions: in vivo
[5] = target: T1, Fatty-acid amide hydrolase 1 (Rattus norvegicus); assay: Inhibition of rat FAAH assessed as recovery of enzyme activity at IC80 concentration after 18 hrs at 22 degC by dialysis
[6] = Half life in rat plasma at 10 mg/kg, po; assay type: ADME, organism-based; design: dose 10 mg/kg, route oral
[7] = Tmax in rat brain at 20 mg/kg, ip; assay type: ADME, organism-based; design: dose 20 mg/kg, route intraperitoneal
[8] = Tmax in rat at 10 mg/kg, ip; assay type: ADME, organism-based; design: dose 10 mg/kg, route intraperitoneal; conditions: in vivo
[9] = Tmax in rat plasma at 20 mg/kg, ip; assay type: ADME, organism-based; design: dose 20 mg/kg, route intraperitoneal
Rattus norvegicus [10] = assay: Increase in anandamide levels in rat brain at 20 mg/kg, ip; assay type: functional, organism-based; design: dose 20 mg/kg
Method in brief: (§1)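 Rats dosed at 20 mg/kg i.p.; anandamide levels measured in brain tissue at 4 h post dose, compared with control.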

[11] = Blood-brain barrier coefficient in rat assessed as log of ratio of brain AUC to plasma AUC at 20 mg/kg, ip; assay type: ADME, organism-based; design: dose 20 mg/kg, route intraperitoneal
Rattus norvegicus [12] = assay: Ex vivo inhibition of FAAH in rat brain assessed as recovered enzyme activity at 20 mg/kg, ip after 24 hrs relative to control; assay type: functional; design: scale not given: the % may be the effect or the level left; conditions: route intraperitoneal
Method in brief: (§2)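 Rats dosed once at 20 mg/kg i.p.; brains removed at time points up to 24 h and FAAH activity measured ex vivo, expressed relative to untreated animals.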

[13] = Tmax in rat at 10 mg/kg, po; assay type: ADME, organism-based; design: dose 10 mg/kg, route oral; conditions: in vivo
Rattus norvegicus [14] = assay: Increase in anandamide levels in rat brain at 20 mg/kg, ip after 4 hrs relative to control; assay type: functional; conditions: route intraperitoneal; method in brief: as §1
[15] = Mean retention time in rat at 10 mg/kg, ip; assay type: ADME, organism-based; design: dose 10 mg/kg, route intraperitoneal; conditions: in vivo
[16] = Volume of distribution in rat at 1 mg/kg, iv; assay type: ADME, organism-based; design: dose 1 mg/kg, route intravenous; conditions: in vivo
[17] = target: T2, Fatty-acid amide hydrolase 1 (Rattus norvegicus, UniProt P97612); assay: Inhibition of rat FAAH preincubated for 20 mins
T2 sequence (P97612 whole entry): T1 sequence (whole entry)

[18] = Cmax in rat at 10 mg/kg, ip; assay type: ADME, organism-based; design: dose 10 mg/kg, route intraperitoneal; conditions: in vivo
[19] = Cmax in rat at 1 mg/kg, iv; assay type: ADME, organism-based; design: dose 1 mg/kg, route intravenous; conditions: in vivo
[20] = Cmax in rat brain at 20 mg/kg, ip; assay type: ADME, organism-based; design: dose 20 mg/kg, route intraperitoneal
[21] = Oral bioavailability in rat at 10 mg/kg; assay type: ADME, organism-based; conditions: in vivo
[22] = Clearance in rat at 10 mg/kg, po; assay type: ADME, organism-based; design: dose 10 mg/kg, route oral; conditions: in vivo
[23] = Half life in rat plasma at 10 mg/kg, ip; assay type: ADME, organism-based; design: dose 10 mg/kg, route intraperitoneal
[24] = Clearance in rat at 10 mg/kg, ip; assay type: ADME, organism-based; design: dose 10 mg/kg, route intraperitoneal; conditions: in vivo
[25] = Mean retention time in rat at 10 mg/kg, po; assay type: ADME, organism-based; design: dose 10 mg/kg, route oral; conditions: in vivo
Rattus norvegicus [26] = assay: Ex vivo inhibition of FAAH in rat brain at 20 mg/kg, ip; assay type: functional, organism-based; design: dose 20 mg/kg; method in brief: as §2
[27] = Half life in rat plasma at 1 mg/kg, iv; assay type: ADME, organism-based; design: dose 1 mg/kg, route intravenous
[28] = Cmax in rat at 10 mg/kg, po; assay type: ADME, organism-based; design: dose 10 mg/kg, route oral; conditions: in vivo
[29] = Bioavailability in rat at 10 mg/kg, ip; assay type: ADME, organism-based; conditions: in vivo
[30] = Clearance in rat at 1 mg/kg, iv; assay type: ADME, organism-based; design: dose 1 mg/kg, route intravenous; conditions: in vivo
[31] = Mean retention time in rat at 1 mg/kg, iv; assay type: ADME, organism-based; design: dose 1 mg/kg, route intravenous; conditions: in vivo
[32] = Cmax in rat plasma at 20 mg/kg, ip; assay type: ADME, organism-based; design: dose 20 mg/kg, route intraperitoneal

SMILES: O=C(Nc1ccccc1)N1CCN(c2nc(-c3ccccc3)ns2)CC1
- Vd (Rattus norvegicus [1]): 45 L
- Activity [2]: Active
- Activity (Rattus norvegicus [3]): inactive
- Vd (Rattus norvegicus [4]): 4.6 L
- Activity [5]: inactive
- half-life [6]: 4.4 h
- Tmax [7]: 2 h
- Tmax [8]: 0.583 h
- Tmax [9]: 0.75 h
- Activity (Rattus norvegicus [10]): Active
- Kp [11]: 0.042
- Activity (Rattus norvegicus [12]): 25%
- Tmax [13]: 1.83 h
- fold change (FC) (Rattus norvegicus [14]): 1.4
- MRT [15]: 2.25 h
- Vd [16]: 0.57 L
- IC50 [17]: 0.034 µM
- Cmax [18]: 1.58 µM
- Cmax [19]: 3.06 µM
- Cmax [20]: 6.04 µM
- bioavailability [21]: 5%
- CL/F [22]: 116 mL/min
- half-life [23]: 1.57 h
- CL/F [24]: 32 mL/min
- MRT [25]: 6.37 h
- Activity (Rattus norvegicus [26]): Active
- half-life [27]: 0.567 h
- Cmax [28]: 0.301 µM
- bioavailability [29]: 20%
- clearance [30]: 6 mL/min
- MRT [31]: 0.817 h
- Cmax [32]: 26.9 µM
